From ChEMBL document CHEMBL4823271, “Synthesis and structure-activity relationship of new chalcone linked 5-phenyl-3-isoxazolecarboxylic acid methyl esters potentially active against drug resistant Mycobacterium tuberculosis” (Eur J Med Chem, 2021) come the findings set out here.

Data set [1] concerns Mycobacteroides chelonae. In words: Antimycobacterial activity against Mycobacterium chelonae ATCC 35752 assessed as visible growth inhibition incubated for 16 to 18 hrs. The settings on record: time 16-18 hrs. It counts as functional, organism-based.
Data set [2] has as its system Mycolicibacterium fortuitum. In words: Antimycobacterial activity against Mycobacterium fortuitum ATCC 6841 assessed as visible growth inhibition incubated for 16 to 18 hrs. In kind it is functional, organism-based. The note with it: time 16-18 hrs.
Data set [3] is described as follows: Selectivity index, ratio of CC50 for African green monkey Vero cells to MIC for Antitubercular activity against Mycobacterium tuberculosis H37Rv. In kind it is toxicity. The note with it: read-out: Selectivity Index. The procedure, abridged:
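Selectivity index calculated as Vero CC50 (MTT, 72 h) divided by the H37Rv MIC from the resazurin broth microdilution assay.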

The subject of data set [4] is Mycobacterium tuberculosis. In words: Antitubercular activity against Mycobacterium tuberculosis H37Rv assessed as bacterial growth inhibition after 7 days by broth microdilution assay. The note with it: 168 h, dose 0.03-64 µg/ml, time 7 day. In kind it is functional. The procedure, abridged:
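Compounds were tested in broth microdilution from 64 downward, incubated 37 °C for 7 days, then resazurin (PrestoBlue) added. MIC is the lowest concentration preventing the blue-to-pink change, run in triplicate, reporting the value obtained at least twice of three.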

The test system of data set [5] is Mycobacterium tuberculosis. Nature of the data set: Antimycobacterial activity against Mycobacterium tuberculosis H37Rv ATCC 27294 assessed as reduction in bacterial growth incubated for […] by broth microdilution assay. It counts as functional. On the technique in general: In broth dilution the organism is exposed to a series of concentrations in liquid medium.

Data set [6] deals with Mycobacteroides abscessus. In words: Antimycobacterial activity against Mycobacterium abscessus ATCC 19977 assessed as visible growth inhibition incubated for 16 to 18 hrs. The note with it: time 16-18 hrs. In kind it is functional, organism-based.
Data set [7] can be described thus: Cytotoxicity against African green monkey vero cells assessed as reduction in cell viability measured after 72 hrs by MTT assay. It counts as cell-based. The settings on record: chlorocebus sabaeus. The procedure, abridged:
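Vero cells seeded at ~10³ cells/well and grown 24 h at 37 °C, 5% CO₂, then exposed to compound (100 to 5 mg/l) for 72 h. MTT was added […] for 4 h and formazan dissolved in DMSO. CC50 is the lowest concentration giving 50% viability reduction. Doxorubicin was the positive control, run in triplicate.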
On the technique in general: Tetrazolium assays rely on reduction of a dye to a coloured formazan, in cell work by metabolically active cells.

Data set [8] concerns Mycobacterium tuberculosis. Nature of the data set: Antimycobacterial activity against Mycobacterium tuberculosis H37Rv assessed as reduction in CFU at 10 times MIC concentration measured up to 6 days by time kill assay. The settings on record: time day <=6. It counts as functional, organism-based. The method in brief:
(§1)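 Time-kill: H37Rv at ~10⁵ CFU/mL in 96-well plates with compound at 1x or 10x MIC, 37 °C for 6 days. At time-points, samples were serially two-fold diluted in normal saline and plated on 7H11 agar with OADC. Colonies were counted after […] at 37 °C, and CFU/mL was plotted against time with and without compound.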

The test system of data set [9] is Mycobacterium tuberculosis. In words: Antimycobacterial activity against Mycobacterium tuberculosis H37Rv assessed as reduction in CFU at MIC concentration measured up to 6 days by time kill assay. The note with it: time day <=6. It counts as functional, organism-based. The method in brief: as §1
For data set [10], the system named is Mycobacterium tuberculosis. Nature of the data set: Antimycobacterial activity against Mycobacterium tuberculosis H37Ra. It counts as functional.

≈ marks a conversion by molar mass, not a printed value. Calls of active or inactive are those of the source. The rule behind the calls is not given here.

Take `COC(=O)c1cc(-c2cccc(NC(=O)c3ccc(/C=C/C(=O)c4cccc(Cl)c4)cc3)c2)on1`: the result in [1], in data set [2] and in data set [6] was inactive. Further, the selectivity ratio in data set [3] was above 10. Moreover, the minimal inhibitory concentration (MIC) in data set [4] and in [5] was 0.25 µg/mL (≈ 0.513 µM) throughout. Further, the CC50 at 72 h in data set [7] is above 2.5 µg/mL.
For the compound `CCOc1ccc(C(=O)/C=C/c2ccc(C(=O)Nc3cccc(-c4cc(C(=O)OC)no4)c3)cc2)cc1`, the result in [1], in data set [2] and in [6] was inactive. In addition, the selectivity ratio in data set [3] was above 160. Besides, the minimal inhibitory concentration (MIC) in data set [4] and in data set [5] was 0.25 µg/mL (≈ 0.504 µM) throughout. In addition, the result in data set [8] and in [9] was Active. Moreover, in [7], the CC50 at 72 h was above 40 µg/mL.
For the compound `COC(=O)c1cc(-c2cccc(NC(=O)c3ccc(/C=C/C(=O)c4ccc(Cl)cc4)cc3)c2)on1`, the result in data set [1], in [2] and in [6] was inactive. Moreover, the selectivity ratio in [3] is above 416. In addition, the minimum inhibitory concentration (MIC) in [4] and in data set [5] was 0.12 µg/mL (≈ 0.246 µM) throughout. The CC50 at 72 h in [7] was above 50 µg/mL.
In the case of `COC(=O)c1cc(-c2cccc(NC(=O)c3ccc(/C=C/C(=O)c4ccc(F)cc4F)cc3)c2)on1`, the result in data set [1], in data set [2] and in [6] was inactive. Moreover, the selectivity ratio in data set [3] is above 333. In addition, the minimal inhibitory concentration (MIC) in [4] and in data set [5] was 0.12 µg/mL (≈ 0.246 µM) throughout. For the same compound, the CC50 at 72 h in data set [7] is above 40 µg/mL.
`COC(=O)c1cc(-c2cccc(NC(=O)c3ccc(/C=C/C(=O)c4ccccc4C)cc3)c2)on1`: the result in data set [1], in data set [2] and in [6] was inactive. Also, the selectivity ratio in [3] was above 100. In addition, the minimum inhibitory concentration (MIC) in data set [4] and in data set [5] was 0.25 µg/mL (≈ 0.536 µM) in each case. The CC50 at 72 h in data set [7] was above 25 µg/mL.
Take `COC(=O)c1cc(-c2cccc(NC(=O)c3ccc(/C=C/C(=O)c4ccccc4Cl)cc3)c2)on1`: the outcome in data set [1], in data set [2] and in [6] was inactive. For the same compound, the selectivity ratio in data set [3] is above 100. Also, the minimum inhibitory concentration (MIC) in data set [4] and in data set [5] was 0.25 µg/mL (≈ 0.513 µM) in each case. Also, the half-maximal cytotoxic concentration (CC50) at 72 h in data set [7] was above 25 µg/mL.
Turning to `COC(=O)c1cc(-c2ccc(NC(=O)c3ccc(/C=C/C(=O)c4ccc(Cl)cc4)cc3)cc2)on1`, the result in [1], in data set [2] and in data set [6] was inactive. The selectivity ratio in data set [3] was above 1330. In addition, the minimal inhibitory concentration (MIC) in [4] and in data set [5] was 0.06 µg/mL (≈ 0.123 µM) each time. In addition, in data set [7], the CC50 at 72 h is above 80 µg/mL.
For `COC(=O)c1cc(-c2cccc(NC(=O)c3ccc(/C=C/C(=O)c4ccc(N5CCOCC5)cc4)cc3)c2)on1`, the result in data set [1], in data set [2] and in data set [6] was inactive. Moreover, the selectivity ratio in [3] is above 40. Also, the MIC was determined as 0.5 µg/mL (≈ 0.93 µM) in [4] and 5 µg/mL (≈ 9.3 µM) in data set [5]. In [7], the CC50 at 72 h is above 20 µg/mL.
On to `CCOC(=O)c1cc(-c2cccc(NC(=O)c3ccc(/C=C/C(=O)c4ccc(Cl)cc4)cc3)c2)on1`, for which the outcome in data set [1], in [2] and in data set [6] was inactive. In addition, the selectivity ratio in [3] was above 160. Besides, the MIC in [4] and in data set [5] was 0.5 µg/mL (≈ 0.998 µM) each time. The half-maximal cytotoxic concentration (CC50) at 72 h in data set [7] is above 80 µg/mL.
Turning to `CN[C@@H]1[C@H](O[C@H]2[C@H](O[C@H]3[C@H](O)[C@@H](O)[C@H](N=C(N)N)[C@@H](O)[C@@H]3N=C(N)N)O[C@@H](C)[C@]2(O)C=O)O[C@@H](CO)[C@H](O)[C@H]1O` [STREPTOMYCIN], the MIC was 0.5 µg/mL (≈ 0.86 µM) in data set [4] and 2 µg/mL (≈ 3.44 µM) in data set [5].
For `CO[C@H]1/C=C/O[C@@]2(C)Oc3c(C)c(O)c4c(O)c(c(/C=N/N5CCN(C)CC5)c(O)c4c3C2=O)NC(=O)/C(C)=C\C=C\[C@H](C)[C@H](O)[C@@H](C)[C@@H](O)[C@@H](C)[C@H](OC(C)=O)[C@@H]1C` [RIFAMPIN], in that order: 0.03 µg/mL (≈ 0.0365 µM) and 0.06 µg/mL (≈ 0.0729 µM).
Regarding `COc1cc(/C=C/c2cc(/C=C/c3ccc(OC)c(OC)c3)no2)ccc1O`, in data set [10], the lowest concentration to inhibit growth (MIC) was 0.09 µg/mL (≈ 0.237 µM).
For the compound `COC(=O)c1cc(-c2cccc(NC(=O)c3ccc(/C=C/C(=O)c4ccc(C)cc4)cc3)c2)on1`, the result in data set [1], in [2] and in data set [6] was inactive. In data set [3], the selectivity ratio was above 160. Moreover, the values for the MIC in [4] and in [5] were 0.5 µg/mL (≈ 1.07 µM) and 5 µg/mL (≈ 10.7 µM), respectively. Besides, in data set [7], the cytotoxic concentration (CC50) at 72 h is above 80 µg/mL.
With `COC(=O)c1cc(-c2cccc(NC(=O)c3ccc(/C=C/C(=O)c4ccc(CC(C)C)cc4)cc3)c2)on1`, the result in [1], in data set [2] and in data set [6] was inactive. Further, the selectivity ratio in data set [3] is above 84. Besides, the MIC in data set [4] and in [5] was 0.12 µg/mL (≈ 0.236 µM) throughout. The CC50 at 72 h in data set [7] is above 10 µg/mL.
As to `CC[C@@H](CO)NCCN[C@@H](CC)CO` [ETHAMBUTOL], the minimum inhibitory concentration (MIC) in [4] and in data set [5] was 1 µg/mL (≈ 4.89 µM) each time.
Consider `CCCOc1ccc(C(=O)/C=C/c2ccc(C(=O)Nc3cccc(-c4cc(C(=O)OC)no4)c3)cc2)cc1`, for which the result in [1], in data set [2] and in data set [6] was inactive. Also, in data set [3], the selectivity ratio was above 320. For the same compound, the MIC in [4] and in data set [5] was 0.12 µg/mL (≈ 0.235 µM) in each case. Moreover, the outcome in data set [8] was Active. In addition, the half-maximal cytotoxic concentration (CC50) at 72 h in data set [7] is above 40 µg/mL.
Turning to `COC(=O)c1cc(-c2cccc(NC(=O)c3ccc(/C=C/C(=O)c4ccc(Cl)cc4Cl)cc3)c2)on1`, the result in [1], in data set [2] and in data set [6] was inactive. Moreover, the selectivity ratio in data set [3] was above 80. The MIC in [4] and in [5] was 0.5 µg/mL (≈ 0.959 µM) in each case. In addition, in [7], the cytotoxic concentration (CC50) at 72 h was above 40 µg/mL.
Take `COC(=O)c1cc(-c2cccc(NC(=O)c3ccc(/C=C/C(=O)c4ccc(OC)cc4OC)cc3)c2)on1`: the result in [1], in [2] and in [6] was inactive. Also, the selectivity ratio in [3] is above 200. The MIC in data set [4] and in data set [5] was 0.25 µg/mL (≈ 0.488 µM) in each case. In [7], the CC50 at 72 h is above 50 µg/mL.

By MIC is commonly meant the least concentration at which growth counts as inhibited. In general, CC50 refers to the concentration at which the toxic effect on the cells reaches its halfway point.
